Data: ChEMBL document CHEMBL1123985, “Oral absorption of cephalosporin antibiotics. 1. Synthesis, biological properties, and oral bioavailability of 7-(arylacetamido)-3-chloro cephalosporins in animals” (J Med Chem, 1988)
≈ marks a conversion by molar mass, not a printed value.

Key:
[1] = test system: Klebsiella aerogenes; assay: Minimum inhibitory concentration against EB17 strain of Enterobacter aerogenes; type: functional
[2] = test system: Staphylococcus aureus; assay: Minimum inhibitory concentration against V41 strain of Staphylococcus aureus; type: functional
[3] = Area under plasma concentration vs time curve observed in Rhesus monkeys after, iv administration of single 30 mg/kg dose; type: ADME, organism-based, Macaca mulatta; set-up: dose 30 mg/kg, route intravenous; settings: rhesus monkey
Outline: (§1)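 Rhesus monkeys, adult males, six animals per compound, each given drug orally and iv; fasted overnight. Single 30 mg/kg solution doses, by nasogastric tube (in water) or saphenous vein (in isotonic lactated Ringer). Plasma sampled at intervals, frozen at -70 °C, antibacterial activity by microbiological assay. AUC in μg min/mL; oral bioavailability from oral vs iv AUC.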

[4] = test system: Mus musculus; assay: Efficacy against mouse infected ip with C203 strain of Streptococcus pyogenes, administered sc to 19-21-g random sex ICR mice at 1 hr and 5 hr; type: functional
Outline: (§2)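 ICR mice, random sex, 19-21 g, challenged ip with 50-500 LC50 from a frozen organism pool; compound given sc or po at 1 and 5 h after challenge, five 2-fold dose levels, eight mice per level; ED50 derived.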

[5] = test system: Streptococcus pyogenes; assay: Minimum inhibitory concentration against Streptococcus pyogenes C203; type: functional
[6] = test system: Mus musculus; assay: Efficacy against mouse infected ip with 3055 strain of Staphylococcus aureus, administered po to 19-21-g random sex ICR mice at 1 hr and 5 hr; type: functional; outline: as §2
[7] = test system: Staphylococcus aureus; assay: Minimum inhibitory concentration against X1.1 strain of Staphylococcus aureus; type: functional
[8] = Oral bioavailability in Rhesus monkey; type: ADME, organism-based, Macaca mulatta; settings: in vivo; outline: as §1
[9] = test system: Canis familiaris; assay: Area under plasma concentration vs time curve observed in female mongrel dogs after, oral administration of single 15 mg/kg dose; type: ADME, organism-based, Canis lupus familiaris; set-up: dose 15 mg/kg, route oral; settings: dog, in vivo
Outline: (§3)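 Six female mongrel dogs (14-23 kg) fasted overnight, bladder catheterized; single 15 mg/kg solution doses by stomach tube (in water, total 500 mL) or cephalic vein (saline or pH 6.0 NaCl/phosphate/acetate buffer). Plasma sampled at intervals; activity by disk-plate agar diffusion against E. coli MB 3804, standards in dog serum or buffer. AUC μg min/mL, mean ± SEM; BA from iv vs po AUC and urinary recovery.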

[10] = Oral bioavailability in mouse; type: ADME, organism-based; settings: in vivo
Outline: (§4)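 Male Cox mice given water and liquid diet overnight; 20 mg/kg in saline (2 mg/mL) sc or orally; urine from collection cages plus bladder contents over 2 h; activity by agar well assay with Bacillus subtilis ATCC 6633. Bioavailability from percent dose excreted in urine after oral vs parenteral dosing.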

[11] = test system: Mus musculus; assay: Efficacy against mouse infected ip with park strain of Streptococcus pneumoniae administered sc to 19-21-g random sex ICR mice at 1 hr and 5 hr; type: functional; outline: as §2
[12] = test system: Staphylococcus aureus; assay: Minimum inhibitory concentration against 3055 strain of Staphylococcus aureus
[13] = test system: Staphylococcus epidermidis; assay: Minimum inhibitory concentration against 222 strain of Staphylococcus epidermidis; type: functional
[14] = test system: Salmonella; assay: Minimum inhibitory concentration against X514 strain of Salmonella; type: functional
[15] = test system: Staphylococcus aureus; assay: Minimum inhibitory concentration against S13E strain of Staphylococcus aureus; type: functional
[16] = test system: Streptococcus pneumoniae; assay: Minimum inhibitory concentration against park strain of Streptococcus pneumoniae
[17] = Area under plasma concentration vs time curve observed in Rhesus monkeys after oral administration of single 30 mg/kg dose; type: ADME, organism-based, Macaca mulatta; set-up: dose 30 mg/kg, route oral; settings: rhesus monkey; outline: as §1
[18] = dose in urine (24-h urine excretion) in female mongrel dogs after, oral administration of single 15 mg/kg dose; type: ADME, organism-based, Canis lupus familiaris; set-up: dose 15 mg/kg, route oral; settings: dog
Outline: (§5)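 Female mongrel dogs (n=6), bladder catheter; urine collected at intervals after single 15 mg/kg iv or oral solution dose, frozen; antibiotic activity by disk-plate agar diffusion against E. coli MB 3804 with standards in pH 6.0 buffer; percent of dose recovered in urine.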

[19] = test system: Staphylococcus epidermidis; assay: Minimum inhibitory concentration against Epil strain of Staphylococcus epidermidis; type: functional
[20] = test system: Mus musculus; assay: Efficacy against mouse infected ip with C203 strain of Streptococcus pyogenes, administered po to 19-21-g random sex ICR mice at 1 hr and 5 hr; type: functional; outline: as §2
[21] = test system: Streptococcus pneumoniae; assay: Minimum inhibitory concentration against Park strain of Streptococcus pneumoniae; type: functional
[22] = test system: Klebsiella pneumoniae; assay: Minimum inhibitory concentration against X68 strain of Klebsiella pneumoniae; type: functional
[23] = test system: Mus musculus; assay: Efficacy against mouse infected ip with park strain of Streptococcus pneumoniae administered po to 19-21-g random sex ICR mice at 1 hr and 5 hr; type: functional; outline: as §2
[24] = test system: Escherichia coli; assay: Minimum inhibitory concentration against EC14 strain Escherichia coli; type: functional
[25] = Minimum inhibitory concentration against N9 strain of Shigella sonnei; type: functional
[26] = test system: Streptococcus pyogenes; assay: Minimum inhibitory concentration against C203 strain of Streptococcus pyogenes
[27] = dose in urine (24-h urine excretion) in female mongrel dogs after, iv administration of single 15 mg/kg dose; type: ADME, organism-based, Canis lupus familiaris; set-up: dose 15 mg/kg, route intravenous; settings: dog; outline: as §5
[28] = test system: Mus musculus; assay: Efficacy against mouse infected ip with 3055 strain of Staphylococcus aureus, administered sc to 19-21-g random sex ICR mice at 1 hr and 5 hr; type: functional; outline: as §2
[29] = Oral bioavailability in dog (female mongrel); type: ADME, organism-based, Canis lupus familiaris; settings: in vivo; outline: as §3
[30] = test system: Canis familiaris; assay: Area under plasma concentration vs time curve observed in female mongrel dogs after, iv administration of single 15 mg/kg dose; type: ADME, organism-based, Canis lupus familiaris; set-up: dose 15 mg/kg, route intravenous; settings: dog, in vivo; outline: as §3
[31] = test system: Haemophilus influenzae; assay: Minimum inhibitory concentration against sens CL strain of Haemophilus influenzae; type: functional
[32] = test system: Haemophilus influenzae; assay: Minimum inhibitory concentration against res 76 strain of Haemophilus influenzae; type: functional
[33] = Dose in urine (24-h urine excretion) in female mongrel dogs after oral administration of single 15 mg/kg dose; type: ADME, organism-based, Canis lupus familiaris; set-up: dose 15 mg/kg, route oral; settings: dog; outline: as §5
[34] = Half-life of the compound; type: ADME
Outline: (§6)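 Rats, jugular vein cannulated (two per group), test compound iv 20 mg/kg; probenecid 100 mg/kg iv 5 min before in treated groups. Heparinized plasma sampled at 5, 20, 40 min and 1, 2, 3 h, assayed microbiologically (B. subtilis agar well). AUC 0-3 h in μg min/mL; half-life in min.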

[35] = Mean plasma levels in rats at a time 5 min after iv administration of 100 mg/kg of probenecid 5 min prior to test compound; type: ADME, organism-based; set-up: dose 100 mg/kg, route intravenous; settings: rat, read-out: Plasma levels; outline: as §6
[36] = test system: Streptococcus pneumoniae; assay: Minimum inhibitory concentration against Park strain of Streptococcus pneumoniae
[37] = Bioavailability in rat; type: ADME, organism-based; settings: in vivo
Outline: (§7)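 Male Wistar rats (200-300 g), jugular-cannulated, upper GI emptied by light cycle; 20 mg/kg in saline (6 mg/mL) sc or orally. Urine collected in wire-bottom cages, assayed by B. subtilis agar well method. Mean ± SD recovery with N and range; bioavailability = oral over mean sc recovery.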

[38] = Mean plasma levels in rats 2 hr after iv administration of 100 mg/kg of probenecid 5 min prior to test compound; type: ADME, organism-based; set-up: dose 100 mg/kg, route intravenous; settings: rat, read-out: Plasma levels; outline: as §6
[39] = Percent of urinary recovery in rats after, sc administration of single 20 mg/kg dose in solution (N,range); type: ADME, organism-based; set-up: dose 20 mg/kg, route subcutaneous; settings: rat, urine, read-out: Recovery; outline: as §7
[40] = Mean plasma levels in rats 20 min after iv administration of 100 mg/kg of probenecid 5 min prior to test compound; type: ADME, organism-based; set-up: dose 100 mg/kg, route intravenous; settings: rat, read-out: Plasma levels; outline: as §6
[41] = Area under plasma concentration vs time curve observed in rats for 0-3 h; type: ADME; set-up: time < 3 hr; settings: rat; outline: as §6
[42] = Mean plasma levels in rats 1 hr after iv administration of 100 mg/kg of probenecid 5 min prior to test compound; type: ADME, organism-based; set-up: dose 100 mg/kg, route intravenous; settings: rat, read-out: Plasma levels; outline: as §6
[43] = Mean plasma levels in rats 40 min after iv administration of 100 mg/kg of probenecid 5 min prior to test compound; type: ADME, organism-based; set-up: dose 100 mg/kg, route intravenous; settings: rat, read-out: Plasma levels; outline: as §6
[44] = Mean plasma levels in rats 3h after intravenous administration of 20 mg/kg of compound; type: ADME, organism-based; set-up: dose 20 mg/kg, route intravenous; settings: rat, read-out: Plasma levels; outline: as §6
[45] = Percent of urinary recovery in rats after, oral administration of single 20 mg/kg dose in solution (N,range); type: ADME, organism-based; set-up: dose 20 mg/kg, route oral; settings: rat, urine, read-out: Recovery; outline: as §7
[46] = Dose in urine (24-h urine excretion) in female mongrel dogs after iv administration of single 15 mg/kg dose; type: ADME, organism-based, Canis lupus familiaris; set-up: dose 15 mg/kg, route intravenous; settings: dog; outline: as §5
[47] = Compound was tested for percent of oral bioavailability in mice; 56-74; type: ADME, organism-based; settings: mouse, in vivo, read-out: Bioavailabiility; outline: as §4

Compound	MIC [1] [mg/L]	MIC [2] [mg/L]	AUC [3] [µg·h/mL]	MIC [5] [mg/L]	MIC [7] [mg/L]	bioavailability [8] [%]	AUC [9] [µg·h/mL]	MIC [12] [mg/L]	MIC [13] [mg/L]	MIC [14] [mg/L]	MIC [15] [mg/L]	MIC [16] [mg/L]	AUC [17] [µg·h/mL]	MIC [19] [mg/L]	MIC [22] [mg/L]	MIC [24] [mg/L]	MIC [25] [mg/L]	MIC [26] [mg/L]	bioavailability [29] [%]	AUC [30] [µg·h/mL]	also measured
O=C(Cc1csc2ccccc12)N[C@@H]1C(=O)N2C(C(=O)O)=C(Cl)CS[C@H]12	> 128	8 (≈ 19.6 µM)	86.8	0.06 (≈ 0.147 µM)	0.125 (≈ 0.306 µM)	1.3	< 0.8	0.25 (≈ 0.611 µM)	0.25 (≈ 0.611 µM)	128 (≈ 313 µM)	8 (≈ 19.6 µM)	0.06 (≈ 0.147 µM)	1.17	1 (≈ 2.45 µM)	128 (≈ 313 µM)	64 (≈ 157 µM)	128 (≈ 313 µM)	0.06 (≈ 0.147 µM)	< 3	29.3	ED50 [4]: 3.8 mg/kg; ED50 [6]: 1.51 mg/kg; bioavailability [10]: 47%; ED50 [11]: 14.8 mg/kg; dose excreted [18]: 1.5%; ED50 [20]: 5.5 mg/kg; MIC [21]: 0.125 mg/L (≈ 0.306 µM); ED50 [23]: 36.2 mg/kg; dose excreted [27]: 20%; ED50 [28]: 0.62 mg/kg; MIC [31]: 1 mg/L (≈ 2.45 µM); MIC [32]: 0.25 mg/L (≈ 0.611 µM)
O=C(COc1ccccc1)N[C@@H]1C(=O)N2C(C(=O)O)=C(Cl)CS[C@H]12	> 128	8 (≈ 21.7 µM)	38	0.125 (≈ 0.339 µM)	0.25 (≈ 0.678 µM)	13.1	16.7	0.25 (≈ 0.678 µM)	0.25 (≈ 0.678 µM)	> 128	16 (≈ 43.4 µM)	0.06 (≈ 0.163 µM)	5	4 (≈ 10.8 µM)	128 (≈ 347 µM)	64 (≈ 174 µM)	> 128	0.06 (≈ 0.163 µM)	30	57.5	dose excreted [33]: 18%; half-life [34]: 30 min; concentration at 5 min [35]: 66 µg/mL; MIC [36]: 0.125 mg/L (≈ 0.339 µM); bioavailability [37]: 23.1%; concentration at 2 h [38]: 4.6 µg/mL; dose excreted [39]: 43.8%; concentration at 20 min [40]: 39.1 µg/mL; AUC at 3 h [41]: 51.4 µg·h/mL; concentration at 1 h [42]: 18.4 µg/mL; concentration at 40 min [43]: 25.2 µg/mL; concentration at 3 h [44]: 0.5 µg/mL; dose excreted [45]: 10.1%; MIC [31]: 1 mg/L (≈ 2.71 µM); dose excreted [46]: 48%; bioavailability [47]: 56%; MIC [32]: 2 mg/L (≈ 5.42 µM)
